Measurements collected from several papers.
Each line is one published result; the experiments were not run side by side. pEC50, pIC50: −log10 of the molar value.
Cell line: HCT-116
Read-out: cell growth or viability

`COc1nc(NCc2cn(-c3ccc(C(=O)Nc4ccc(C(F)(F)F)cc4)cc3)nn2)nc(OC)n1` gave a pIC50 of 8.85 (MTT; 72 h).
The pIC50 of `COc1ccc(-c2cc(-c3ccc(Cl)cc3)c3c(=O)n(C)c(=O)n(C)c3n2)cc1` is reported as 5.12 (MTT; 48 h).
The GI50 of `C=CC(=O)c1cccnc1Nc1cc(C(F)(F)F)ccc1OCc1ccccc1` is reported as 8.72 µM (CCK-8; 72 h).
For `COc1ccc(-c2cc(-c3c(OC)cccc3OC)c3c(=O)[nH]c(=O)[nH]c3n2)cc1`, the pIC50 was 4.54 (MTT; 48 h).
For `COc1cc2ncnc(Nc3ccc4c(c3)/C(=C/c3ccccc3)C(=O)N4C)c2cc1OC`, the pIC50 was 5.18 (MTT).
For `COc1nc(NCc2cn(-c3ccc(C(=O)Nc4ccccc4)cc3)nn2)nc(OC)n1`, the pIC50 was 9.06 (MTT; 72 h).
`Cc1ccc(-c2cc(-c3ccc(Cl)c(F)c3)c3c(=O)[nH]c(=O)[nH]c3n2)cc1` has a pIC50 of 4.95 (MTT; 48 h).
The GI50 of `O=C(O)c1cccnc1Nc1cccc(C(F)(F)F)c1` is reported as > 40 µM (CCK-8; 72 h).
`COc1ccc(-c2cc(-c3ccc(Br)cc3)c3c(=O)[nH]c(=O)[nH]c3n2)cc1` has a pIC50 of 5.10 (MTT; 48 h).
For `Cc1nc(Nc2ccc3c(c2)C(C)(C)C(=O)N3C)c2ccccc2n1`, the pIC50 was < 4.30 (MTT).
With `COc1nc(NCc2cn(-c3ccc(NC(=O)c4ccccc4)cc3)nn2)nc(OC)n1` the pIC50 was 7.22 (MTT; 72 h).
`COc1ccc(-c2cc(-c3ccc(C)cc3)nc3c2c(=O)n(C)c(=O)n3C)cc1OC` has a pIC50 of 4.68 (MTT; 48 h).
The pIC50 of `COc1nc(NCc2cn(-c3ccc(C(=O)Nc4ccc([N+](=O)[O-])cc4)cc3)nn2)nc(OC)n1` is reported as 7.23 (MTT; 72 h).
`COc1ccc(-c2cc(-c3ccc(OC)cc3)c3c(=O)[nH]c(=O)[nH]c3n2)cc1` has a pIC50 of 5.18 (MTT; 48 h).
`COc1nc(NCc2cn(-c3ccc(C(=O)Nc4ccc(C)cc4)cc3)nn2)nc(OC)n1` has a pIC50 of 7.56 (MTT; 72 h).
`Cc1nc(Nc2ccc3c(c2)/C(=C/c2ccccc2C)C(=O)N3C)c2ccccc2n1` has a pIC50 of 4.69 (MTT).
With `COc1nc(NCc2cn(-c3ccc(NC(=O)c4ccc(Cl)cc4)cc3)nn2)nc(OC)n1` the pIC50 was 7.47 (MTT; 72 h).
With `COc1cc2ncnc(Nc3ccc4c(c3)/C(=C/c3ccccc3)C(=O)N4)c2cc1OC` the pIC50 was 4.59 (MTT).
With `COc1ccc(C(=O)Nc2ccc(-n3cc(CNc4nc(OC)nc(OC)n4)nn3)cc2)cc1` the pIC50 was 7.23 (MTT; 72 h).
`COc1ccc(-c2cc(-c3ccc(C)cc3)nc3[nH]c(=O)[nH]c(=O)c23)cc1OC` gave a pIC50 of 4.72 (MTT; 48 h).
For `Cc1nc(Nc2ccc3c(c2)C(C)(C)C(=O)N3)c2ccccc2n1`, the pIC50 was < 4.30 (MTT).
With `C=CC(=O)NC1CCN(c2ncc3ncnc(Nc4ccc(Oc5ccc6c(c5)ncn6C)c(C)c4)c3n2)CC1` the pEC50 was 5.59.
For `COc1cc2ncnc(N(C)c3ccc4c(c3)/C(=C/c3cccc(Cl)c3)C(=O)N4C)c2cc1OC`, the pIC50 was 5.12 (MTT).
With `CC(=NNC(=O)COc1ccc2c(C)c(Cc3ccccc3)c(=O)oc2c1C)c1ccc(Br)cc1` the viability was 64.3% (MTT; 0.4 µg/mL).
`COc1nc(NCc2cn(-c3ccc(C(=O)Nc4ccc(Cl)cc4)cc3)nn2)nc(OC)n1` has a pIC50 of 7.48 (MTT; 72 h).
For `Cc1ccc(-c2cc(-c3c(Cl)cccc3Cl)c3c(=O)[nH]c(=O)[nH]c3n2)cc1`, the pIC50 was 4.55 (MTT; 48 h).
